The values below come from paper PMC3787871 (Bioorganic & medicinal chemistry letters, 2008).

Test [1] deals with T1, mGluR1 (Homo sapiens, UniProt Q13255). The conditions noted are these: cited from earlier work.
Test [2] relates to mGluR4. The note with it: cited from earlier work; for pEC50: mGluR4 PAM.
Test [3] relates to preclinical Parkinson's disease models. The note with it: cited from earlier work.
The test system of test [4] is mGluR4. The note with it: cited from earlier work.
Test [5] concerns the target T1, mGluR1. In words: mGluR1 antagonist activity. It is filed as cell-based.
The subject of a further test is mGluRs. As to the kind of experiment: Selectivity screen across the mGluRs. It is filed as cell-based.
Another test concerns the target mGluR8 (Homo sapiens, UniProt O00222). In words: EC20 activation assay, mGluR8. It is filed as cell-based. The conditions noted are these: at 30 μM.
For test [6], the target named is T1, mGluR1. As to the kind of experiment: EC20 activation assay, mGluR1. The format is cell-based. The note with it: at 30 μM.
Test [7] deals with T2, mGluR4 (Homo sapiens, UniProt Q14833). In words: Potentiation of an EC20 of glutamate in human mGluR4/Gqi5 CHO cells. The format is cell-based. The note with it: for mGluR4 PAM activity (in words): potentiation of EC20 glutamate, mGluR4/Gqi5 CHO cells; for loss in potency relative to 6: mGluR4 PAM EC50 versus re-synthesized 6.
The target in test [8] is T2, mGluR4. As to the kind of experiment: Receptor activation in mGluR4/Gqi5 CHO cells in the absence of glutamate. It is filed as cell-based. The note with it: no EC20 glutamate added.
Test [9] deals with T2, mGluR4. It is filed as cell-based. The conditions noted are these: at 30 μM compound. Summed up:
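Human mGluR4 co-expressed with chimeric Gqi5 in CHO cells. Glutamate concentration–response curves run with and without 30 μM test compound; fold shift taken as the leftward displacement of the glutamate curve. Responses expressed as % of maximal glutamate response. Average of at least three independent determinations, each in triplicate.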

pEC50, pIC50: −log10 of the molar value. Entries after “also recorded” stand apart in the source; their conditions may differ. A value given as a limit tells only on which side of the number the result lay.

T1 sequence (Q13255 19-1194): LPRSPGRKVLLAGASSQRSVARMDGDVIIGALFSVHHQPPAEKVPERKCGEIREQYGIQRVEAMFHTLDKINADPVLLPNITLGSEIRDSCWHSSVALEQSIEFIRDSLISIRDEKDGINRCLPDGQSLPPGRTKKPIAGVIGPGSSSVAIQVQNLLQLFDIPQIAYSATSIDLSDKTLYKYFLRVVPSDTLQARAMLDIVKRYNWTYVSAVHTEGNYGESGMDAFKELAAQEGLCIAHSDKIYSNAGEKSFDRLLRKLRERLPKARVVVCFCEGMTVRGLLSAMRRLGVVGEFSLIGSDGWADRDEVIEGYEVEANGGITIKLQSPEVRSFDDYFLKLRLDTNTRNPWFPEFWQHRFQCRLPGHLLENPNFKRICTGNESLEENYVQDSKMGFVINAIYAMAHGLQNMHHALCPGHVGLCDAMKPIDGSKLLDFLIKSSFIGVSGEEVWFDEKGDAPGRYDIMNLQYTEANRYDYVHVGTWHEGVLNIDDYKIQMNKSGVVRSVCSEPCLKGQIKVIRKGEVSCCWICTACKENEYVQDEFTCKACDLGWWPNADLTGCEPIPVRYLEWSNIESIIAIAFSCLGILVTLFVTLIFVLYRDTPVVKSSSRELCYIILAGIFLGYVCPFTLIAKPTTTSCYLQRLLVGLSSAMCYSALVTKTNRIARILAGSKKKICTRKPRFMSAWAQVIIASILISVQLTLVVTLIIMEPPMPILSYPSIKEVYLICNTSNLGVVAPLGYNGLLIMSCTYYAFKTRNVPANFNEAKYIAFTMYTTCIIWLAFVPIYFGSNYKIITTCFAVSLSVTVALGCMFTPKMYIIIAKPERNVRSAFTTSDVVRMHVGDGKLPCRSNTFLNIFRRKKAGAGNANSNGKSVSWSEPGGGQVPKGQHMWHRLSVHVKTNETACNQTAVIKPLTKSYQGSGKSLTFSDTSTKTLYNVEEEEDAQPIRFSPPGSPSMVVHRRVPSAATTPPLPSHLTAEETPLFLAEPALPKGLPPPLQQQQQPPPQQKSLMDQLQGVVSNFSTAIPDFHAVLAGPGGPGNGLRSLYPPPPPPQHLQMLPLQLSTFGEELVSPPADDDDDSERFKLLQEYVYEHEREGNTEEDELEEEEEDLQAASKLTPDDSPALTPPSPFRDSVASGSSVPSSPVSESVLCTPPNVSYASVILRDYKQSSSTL
T2 sequence (Q14833 33-912): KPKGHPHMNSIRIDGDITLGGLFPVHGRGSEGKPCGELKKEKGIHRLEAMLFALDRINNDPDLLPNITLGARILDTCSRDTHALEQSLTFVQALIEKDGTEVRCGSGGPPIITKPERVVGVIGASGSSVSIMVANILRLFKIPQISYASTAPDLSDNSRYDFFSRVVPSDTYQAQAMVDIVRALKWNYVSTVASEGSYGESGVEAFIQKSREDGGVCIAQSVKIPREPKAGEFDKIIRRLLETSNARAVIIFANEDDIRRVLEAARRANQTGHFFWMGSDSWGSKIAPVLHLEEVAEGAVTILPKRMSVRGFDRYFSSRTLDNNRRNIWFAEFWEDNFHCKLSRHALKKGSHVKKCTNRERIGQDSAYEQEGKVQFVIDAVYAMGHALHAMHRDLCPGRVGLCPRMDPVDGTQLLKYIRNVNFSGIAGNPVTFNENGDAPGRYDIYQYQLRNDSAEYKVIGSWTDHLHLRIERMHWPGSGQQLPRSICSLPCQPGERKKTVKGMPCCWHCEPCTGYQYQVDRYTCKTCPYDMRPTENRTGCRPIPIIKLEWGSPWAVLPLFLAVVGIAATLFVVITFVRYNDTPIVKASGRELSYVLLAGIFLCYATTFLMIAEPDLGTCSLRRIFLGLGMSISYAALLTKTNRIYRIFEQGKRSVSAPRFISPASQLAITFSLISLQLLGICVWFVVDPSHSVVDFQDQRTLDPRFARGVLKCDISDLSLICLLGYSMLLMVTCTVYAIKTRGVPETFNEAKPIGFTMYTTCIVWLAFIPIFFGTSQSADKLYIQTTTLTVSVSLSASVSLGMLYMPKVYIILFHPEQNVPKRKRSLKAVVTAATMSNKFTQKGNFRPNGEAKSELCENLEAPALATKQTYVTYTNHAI
Chain of mGluR8 (O00222 34-908, species assumed): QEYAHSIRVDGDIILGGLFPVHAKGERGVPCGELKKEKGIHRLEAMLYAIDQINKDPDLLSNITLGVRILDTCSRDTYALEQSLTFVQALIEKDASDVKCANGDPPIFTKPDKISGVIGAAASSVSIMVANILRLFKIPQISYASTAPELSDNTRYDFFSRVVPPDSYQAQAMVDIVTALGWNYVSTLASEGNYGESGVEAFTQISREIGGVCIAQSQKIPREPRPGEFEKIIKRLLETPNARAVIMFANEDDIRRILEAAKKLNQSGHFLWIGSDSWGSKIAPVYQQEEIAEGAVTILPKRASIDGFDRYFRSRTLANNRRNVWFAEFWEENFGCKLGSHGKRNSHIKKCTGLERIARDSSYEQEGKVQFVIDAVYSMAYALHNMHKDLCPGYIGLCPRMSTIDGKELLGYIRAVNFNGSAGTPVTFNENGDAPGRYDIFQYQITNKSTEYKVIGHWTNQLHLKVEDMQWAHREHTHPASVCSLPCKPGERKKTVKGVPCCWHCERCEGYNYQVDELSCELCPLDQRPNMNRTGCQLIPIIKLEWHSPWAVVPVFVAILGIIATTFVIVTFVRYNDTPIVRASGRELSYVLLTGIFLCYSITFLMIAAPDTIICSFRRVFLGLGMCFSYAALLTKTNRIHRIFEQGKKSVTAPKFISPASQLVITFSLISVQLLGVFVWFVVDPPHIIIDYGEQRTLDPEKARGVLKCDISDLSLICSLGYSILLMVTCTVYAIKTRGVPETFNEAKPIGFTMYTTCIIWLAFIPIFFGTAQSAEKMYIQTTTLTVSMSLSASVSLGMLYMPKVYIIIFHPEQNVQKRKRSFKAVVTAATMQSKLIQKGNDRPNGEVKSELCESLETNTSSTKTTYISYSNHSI

By pIC50 is commonly meant −log10 of the IC50, conventionally taken in molar units. For orientation: pEC50 means the EC50 on a negative log10 scale, so that one unit is a factor of ten. In the case of `Cc1ccc(-n2ncc3c(N4CCCC(C)C4)ncnc32)c(C)c1` (stereo not shown) [Compound 4], at mGluR1 [1], the “mGluR1 antagonist activity (in words)” value is on record as “significant mGluR1 antagonist activity”. Besides, the pIC50 on mGluR1 [1] (read-out: IC50 (full antagonist of mGluR1)) was 5.59. In the test on mGluR4 [2], the “fold shift of the glutamate response” value is listed as 11.8 fold and the pEC50 was 5.30.
With `O=C(O)[C@H]1CCCC[C@H]1C(=O)Nc1cc(Cl)cc(Cl)c1` [Compound 5], the “efficacy in preclinical Parkinson's disease models” value in test [3] is “displayed efficacy in preclinical Parkinson’s disease models”. The pEC50 with mGluR4 [2] is 6.12. For the same molecule, the allosteric agonist activity result in the test on mGluR4 [4] is on record as “significant allosteric agonist activity”.
On to `Cc1nc2ccccc2nc1N/N=C/c1ccc(O)cc1` [Compound 6, (E)-4-((2-(3-methylquinoxalin-2-yl)hydrazono)methyl) phenol], for which the mGluR1 antagonist activity entry on mGluR1 [5] was “devoid of mGluR1 antagonist activity; also recorded: did not exhibit mGluR1 antagonist activity”. The “antagonism of mGluRs” value with mGluRs (EC80 assay) was “not an antagonist of any mGluR”. In addition, the “selectivity across the mGluRs” value with mGluRs (activation (EC20 glutamate potentiation) and inhibition (depression of EC80) assays) is reported as “highly selective for mGluR4”. The “activation of mGluR8” value on mGluR8 is “moderate activation”. Further, the “activation of mGluR1” value on mGluR1 [6] is given as “moderate activation”. Also, on mGluR4 [7], the pEC50 is 6.19 and the “mGluR4 PAM activity (in words)” value is “Concentration-dependent potentiation”. The “effect on mGluR4 in the absence of glutamate” value on mGluR4 [8] is “no effect; also recorded: do not elicit receptor activation”.
For the molecule `Cc1ccc(N2C(=O)c3ccccc3NC2C(C)c2ccccc2)cc1` (stereo not shown) [Compound 7], the “fold shift of the glutamate response curve (leftward)” value at mGluR4 [9] is 2.7 fold. Also, the pEC50 at mGluR4 [7] was 5.74.
On to `Cc1nc2ccccc2nc1N/N=C/c1cccc(O)c1` [Compound 12a], for which the “loss in potency relative to 6” value at mGluR4 [7] is more than 3 fold.
For the molecule `Cc1nc2ccccc2nc1N/N=C/c1ccccc1O` [Compound 12b], the “loss in potency relative to 6” value on mGluR4 [7] was more than 6 fold.
For `Cc1nc2ccccc2nc1N/N=C/c1ccc(F)cc1` [Compound 12c], the “mGluR4 PAM activity (in words)” value at mGluR4 [7] was “afforded mGluR4 PAM activity”.
In the case of `Cc1nc2ccccc2nc1N/N=C/c1ccccc1` [Compound 12d], at mGluR4 [7], the “mGluR4 PAM activity (in words)” value was “afforded mGluR4 PAM activity”.
Consider `O=C(Nc1ccccc1)[C@]12C[C@H]1/C(=N\O)c1ccccc1O2` [PHCCC, N-phenyl-7-(hydroxyimino) cyclopropa(b)chromen-1a-carboxamide], for which, on mGluR1 [1], the “mGluR1 antagonist activity (in words)” value is “significant mGluR1 antagonist activity”.
